According to ChEMBL document CHEMBL5620421, “2,6-Disubstituted 7-(naphthalen-2-ylmethyl)-7H-purines as a new class of potent antitubercular agents inhibiting DprE1” (Eur J Med Chem, 2023):
pIC50: −log10 of the molar value. Converted amounts (≈) assume the structure as drawn. The source made the active and inactive calls. The rule behind the calls is not given here.

Experiments:
[1] = system: Mycobacterium tuberculosis; test: Antibacterial activity against Mycobacterium tuberculosis H37Rv assessed as inhibition of bacterial growth by micro-broth dilution method; type: functional
In short: (§1)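 Micromethod MIC in Sula's semisynthetic medium. MIC is the lowest concentration inhibiting >99% of the mycobacterial population. Isoniazid was the standard drug.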

[2] = system: Mycobacterium tuberculosis; test: (§2) Antimycobacterial activity against isoniazid/ethambutol/rifampin/streptomycin/amikacin/gentamicin/clofazimine/ofloxacin […] MDR/XDR clinical isolate Mycobacterium tuberculosis 7357/1998 assessed as inhibition of mycobacterial growth measured after 14 to 21 days of incubation by Sulas semisynthetic medium based assay; type: functional, organism-based; settings: time 14-21 day
In short: (§3)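 Clinical MDR/XDR M. tuberculosis isolates were tested by the Sula's semisynthetic medium micromethod. Compounds in DMSO at 1000 to 0.5 μmol/L, in twofold-type steps. Incubation at 37 °C, read at 14 and 21 days. MIC99 is the lowest concentration inhibiting >99% of growth. Drug resistance or susceptibility of each isolate is to amikacin, clofazimine, gentamicin, ofloxacin, streptomycin and the others listed.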

[3] = system: Mycobacterium tuberculosis; test: as §2, with “PRAHA 4” for “7357/1998”; type: functional, organism-based; settings: time 14-21 day; in short: as §3
[4] = system: Mycobacterium tuberculosis; test: as §2, with “PRAHA 1” for “7357/1998”; type: functional, organism-based; settings: time 14-21 day; in short: as §3
[5] = system: Mycobacterium tuberculosis; test: as §2, with “8666/2010” for “7357/1998”; type: functional, organism-based; settings: time 14-21 day; in short: as §3
[6] = system: Mycobacterium tuberculosis; test: as §2, with “234/2005” for “7357/1998”; type: functional, organism-based; settings: time 14-21 day; in short: as §3
[7] = system: Mycobacterium tuberculosis; test: as §2, with “9449/2007” for “7357/1998”; type: functional, organism-based; settings: time 14-21 day; in short: as §3
[8] = system: Mycobacterium tuberculosis; test: Antibacterial activity against Mycobacterium tuberculosis H37Rv (ATCC 27294) assessed as inhibition of bacterial growth incubated for 14 days; type: functional; settings: 336 h, time 14 day; in short: as §1
[9] = Selectivity index, ratio of IC50 for cytotoxicity against human HepG2 cells by MTT assay to MIC99 for antitubercular activity against Mycobacterium tuberculosis CNCTC My 331/88 (H37Rv) assessed as inhibition of bacterial growth measured after 14 days of incubation; type: functional; settings: time 14 day
In short: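 HepG2 cells, 15 × 10³/well, were attached overnight and exposed 24 h to serial dilutions (DMSO ≤1%). Read by MTT at 0.5 mg/mL for 1 h and 570 nm. IC50 from 4-parameter regression, three independent experiments in triplicate. SI is HepG2 IC50 divided by H37Rv MIC99.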

Staphylococcus aureus [10] = test: Antibacterial activity against Staphylococcus aureus C1947 assessed as inhibition of bacterial growth incubated for 24 to 48 hrs by microdilution broth method; type: functional, organism-based; settings: time 24-48 hrs
In short: (§4)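 Clinical isolates kept at –70 °C and subcultured twice on Mueller-Hinton agar, using the second subculture. Broth microdilution in Mueller-Hinton broth at pH 7.4 with two-fold serial compound dilutions and DMSO ≤1% final. Inoculum was 10 μL of a 1.5 × 10⁸ CFU/mL suspension. Incubated at 36 °C ± 1 °C and read at 24 h and 48 h. MIC taken as 95% growth inhibition.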

Klebsiella pneumoniae [11] = test: Antibacterial activity against ESBL positive Klebsiella pneumoniae C1914 assessed as inhibition of bacterial growth incubated for 24 to 48 hrs by microdilution broth method; type: functional, organism-based; settings: time 24-48 hrs; in short: as §4
[12] = system: Staphylococcus epidermidis; test: Antibacterial activity against Staphylococcus epidermidis C1936 assessed as inhibition of bacterial growth incubated for 24 to 48 hrs by microdilution broth method; type: functional, organism-based; settings: time 24-48 hrs; in short: as §4
Mycobacterium kansasii [13] = test: Antitubercular activity against Mycobacterium kansasii CNCTC My 235/80 assessed as inhibition of bacterial growth measured after 14 days of incubation by Sulas semisynthetic medium based assay; type: functional; settings: CNCTC My 235/80, 336 h, time 14 day
In short: (§5)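 Micromethod in Sula's semisynthetic medium. MIC is the lowest concentration inhibiting >99% of the mycobacterial population. Isoniazid was the standard.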

Staphylococcus aureus [14] = test: Antibacterial activity against methicilin-resistant Staphylococcus aureus C1923 assessed as inhibition of bacterial growth incubated for 24 to 48 hrs by microdilution broth method; type: functional, organism-based; settings: time 24-48 hrs
In short: (§6)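 Clinical isolates, stored at −70 °C, were passaged twice on Mueller-Hinton agar. Broth microdilution in Mueller-Hinton broth, pH 7.4, with twofold serial dilutions. DMSO was at most 1% final. Inoculum 1.5 × 10⁸ CFU/mL suspension. MIC is 95% growth inhibition, read after 24 and 48 h at 36 °C.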

Klebsiella pneumoniae [15] = test: Antibacterial activity against ESBL negative Klebsiella pneumoniae C1950 assessed as inhibition of bacterial growth incubated for 24 to 48 hrs by microdilution broth method; type: functional, organism-based; settings: time 24-48 hrs; in short: as §4
Mycobacterium kansasii [16] = test: Antitubercular activity against Mycobacterium kansasii CNCTC My 235/80 assessed as inhibition of bacterial growth measured after 7 days of incubation by Sulas semisynthetic medium based assay; type: functional; settings: CNCTC My 235/80, 168 h, time 7 day; in short: as §5
[17] = system: Mycobacterium tuberculosis; test: Antitubercular activity against Mycobacterium tuberculosis CNCTC My 331/88 (H37Rv) assessed as inhibition of bacterial growth measured after 21 days of incubation by Sulas semisynthetic medium based assay; type: functional; settings: 504 h, time 21 day; in short: as §1
[18] = system: Mycobacterium tuberculosis; test: Antitubercular activity against Mycobacterium tuberculosis CNCTC My 331/88 (H37Rv) assessed as inhibition of bacterial growth measured after 14 days of incubation by Sulas semisynthetic medium based assay; type: functional; settings: 336 h, time 14 day; in short: as §1
HepG2 = test: Cytotoxicity against human HepG2 cells incubated for 24 hrs by MTT assay; type: functional, cell-based; settings: HepG2, 24 h
In short: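 HepG2 cells in DMEM with 10% FBS, seeded at 15 × 10³ cells/well and attached overnight. Exposed for 24 h to serial dilutions prepared from DMSO stocks, final DMSO ≤1%. Then given fresh medium with 0.5 mg/mL MTT for 1 h at 37 °C. Formazan dissolved in DMSO and read at 570 nm. IC50 from 4-parameter nonlinear regression; three independent experiments in triplicate, mean ± SD.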

Mycobacterium avium [19] = test: Antitubercular activity against Mycobacterium avium CNCTC My 330/88 assessed as inhibition of bacterial growth measured after 14 days of incubation by Sulas semisynthetic medium based assay; type: functional; settings: CNCTC My 330/88, 336 h, time 14 day
In short: (§7)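 M. avium was tested by the micromethod in Sula's semisynthetic medium. Compounds in DMSO at 1000 to 0.5 μmol/L. Incubation at 37 °C, read at 14 and 21 days. MIC is the lowest concentration giving >99% growth inhibition.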

Mycobacterium avium [20] = test: Antitubercular activity against Mycobacterium avium CNCTC My 330/88 assessed as inhibition of bacterial growth measured after 21 days of incubation by Sulas semisynthetic medium based assay; type: functional; settings: CNCTC My 330/88, 504 h, time 21 day; in short: as §7
Pseudomonas aeruginosa = test: Antibacterial activity against multidrug-resistant Pseudomonas aeruginosa A1245 assessed as inhibition of bacterial growth incubated for 24 to 48 hrs by microdilution broth method; type: functional, organism-based; settings: time 24-48 hrs; in short: as §6
Mycobacterium kansasii [21] = test: Antitubercular activity against Mycobacterium kansasii CNCTC My 235/80 assessed as inhibition of bacterial growth measured after 21 days of incubation by Sulas semisynthetic medium based assay; type: functional; settings: CNCTC My 235/80, 504 h, time 21 day; in short: as §5
Escherichia coli = test: Antibacterial activity against Escherichia coli A1235 assessed as inhibition of bacterial growth incubated for 24 to 48 hrs by microdilution broth method; type: functional, organism-based; settings: time 24-48 hrs; in short: as §4
Enterococcus faecium = test: Antibacterial activity against vancomycin-resistant Enterococcus faecium assessed as inhibition of bacterial growth incubated for 24 to 48 hrs by microdilution broth method; type: functional, organism-based; settings: time 24-48 hrs; in short: as §6

Work on C[C@H]1COC2(CCN(c3nc(=O)c4cc(C(F)(F)F)cc([N+](=O)[O-])c4s3)CC2)O1 [BTZ-043] yielded an MIC [1] of 1 ng/mL (≈ 2.32 nM).

With GENTAMICIN the MIC99 [2] was 1 µM, the MIC99 [3] was 0.5 µM and the MIC99 [4] was 1 µM. It also gave an MIC99 [5] of 2 µM, an MIC99 [6] of 0.25 µM and an MIC99 [7] of 1 µM.

Molecule O=C1CCc2c(OC[C@]3(O)CCN(c4c(F)cc(Cl)cc4F)C[C@H]3O)ccc(F)c2N1 [QUABODEPISTAT] has an MIC [8] of 0.5 ng/mL (≈ 1.09 nM).

COc1ncnc(Cn2cc(C(=O)NCCO)c3ncc(C)cc32)c1C [TBA-7371] gave an MIC [8] of 640 ng/mL (≈ 1800 nM).

With O=c1nc(N2CCN(CC3CCCCC3)CC2)sc2c([N+](=O)[O-])cc(C(F)(F)F)cc12 [MACOZINONE] the MIC [1] was at most 0.19 ng/mL.

For c1ccc2cc(Cn3cnc4nc(N5CCOCC5)nc(NC5CCCCC5)c43)ccc2c1, the “Selectivity Index” value [9] was 0.59, the Activity (Staphylococcus aureus [10]) was “inactive” and the Activity (Klebsiella pneumoniae [11]) was “inactive”. The Activity [12] was “inactive”, the MIC99 (Mycobacterium kansasii [13]) was 125 µM (≈ 55.3 µg/mL) and the Activity (Staphylococcus aureus [14]) was “inactive”. The Activity (Klebsiella pneumoniae [15]) was “inactive”, the MIC99 (Mycobacterium kansasii [16]) was 64 µM (≈ 28.3 µg/mL) and the MIC99 [17] was 64 µM (≈ 28.3 µg/mL). The MIC99 [18] was 32 µM (≈ 14.2 µg/mL), the pIC50 (HepG2) was 4.72 and the MIC99 (Mycobacterium avium [19]) was over 500 µM. The MIC99 (Mycobacterium avium [20]) was over 500 µM, the Activity (Pseudomonas aeruginosa) was “inactive” and the MIC99 (Mycobacterium kansasii [21]) was 250 µM (≈ 111 µg/mL). For the same molecule, the Activity (Escherichia coli) was “inactive” and the Activity (Enterococcus faecium) was “inactive”.

With CSc1nc(N2CCOCC2)nc2ncn(Cc3ccc4ccccc4c3)c12 the “Selectivity Index” value [9] was 5.3, the Activity (Staphylococcus aureus [10]) was “inactive” and the Activity (Klebsiella pneumoniae [11]) was “inactive”. The Activity [12] was “inactive”, the MIC99 (Mycobacterium kansasii [13]) was 64 µM (≈ 25.1 µg/mL) and the Activity (Staphylococcus aureus [14]) was “inactive”. The Activity (Klebsiella pneumoniae [15]) was “inactive”, the MIC99 (Mycobacterium kansasii [16]) was 32 µM (≈ 12.5 µg/mL) and the MIC99 [17] was 8 µM (≈ 3.13 µg/mL). For the same molecule, the MIC99 [18] was 8 µM (≈ 3.13 µg/mL), the pIC50 (HepG2) was 4.37 and the MIC99 (Mycobacterium avium [19]) was over 500 µM. For the same molecule, the MIC99 (Mycobacterium avium [20]) was over 500 µM, the Activity (Pseudomonas aeruginosa) was “inactive” and the MIC99 (Mycobacterium kansasii [21]) was 64 µM (≈ 25.1 µg/mL). For the same molecule, the Activity (Escherichia coli) was “inactive” and the Activity (Enterococcus faecium) was “inactive”.
